Calls of active or inactive are those of the source. The calls are words filed in the database; no cut-off is given here.
Columns and labels:
[1] = molecular target: Pancreatic elastase (Sus scrofa) (UniProt P08419+P00772); assay: Inhibition of Pancreatic elastase at 10e-5 M; NI means no inhibition; format: protein assay
In short: (§1)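 Porcine pancreatic elastase diluted to 2 mg/mL in PBS pH 7.5. Substrate N-acetyl-Ala-Ala-Ala-p-nitroanilide, 0.2 mM in PBS with 5% DMSO, preincubated 5 min at 37 °C with or without compound. Enzyme then added and the reaction followed at 410 nm for 5 min. Compounds dissolved in DMSO, ≤0.5% in samples.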

[2] = Concentration inhibiting [3H]TdR incorporation in Yoshida sarcoma tumor cells in vitro in rats; format: functional, cell-based, Rattus norvegicus
In short: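 Yoshida sarcoma cells kept by weekly intraperitoneal passage in Lewis rats. Peritoneal cells washed, placed in RPMI 1640 with 10% FCS at 37 °C, 5% CO2. Nonadherent cells taken after 2 h, set at 10^6 cells/mL, then exposed 24 h to compounds (10^-8–10^-4 M, DMSO ≤0.5%). [3H]thymidine (1 μCi/mL) given for the last 4 h. IC50 for incorporation into DNA read from dose-response curve.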

[3] = molecular target: Serine protease 1 (Homo sapiens) (UniProt P07477); assay: Inhibitory activity against trypsin at 10e-5 M; NI = no inhibition
Sequence of Serine protease 1 (Homo sapiens) (P07477 whole entry): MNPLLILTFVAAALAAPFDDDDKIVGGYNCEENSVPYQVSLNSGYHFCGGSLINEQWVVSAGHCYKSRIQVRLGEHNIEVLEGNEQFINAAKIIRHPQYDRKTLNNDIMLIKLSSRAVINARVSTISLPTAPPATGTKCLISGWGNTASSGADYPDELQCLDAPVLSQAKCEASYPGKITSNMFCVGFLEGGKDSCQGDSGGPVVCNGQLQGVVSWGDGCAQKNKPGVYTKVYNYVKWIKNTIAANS
In short: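 Trypsin dissolved at 1 mg/mL in PBS pH 7.5. Substrate N-α-benzoyl-L-arginine-p-nitroanilide, 0.2 mM in PBS with 5% DMSO, preincubated 5 min at 37 °C with or without compound. Enzyme then added and the reaction followed at 410 nm for 5 min. Compounds dissolved in DMSO, ≤0.5% in samples.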

[4] = molecular target: T1, Chymotrypsin-like elastase family member 2A (Sus scrofa) (UniProt P08419); assay: Inhibitory activity against elastase at a concentration of 10e-5 M; NI means no inhibition; in short: as §1
T1 sequence (whole entry): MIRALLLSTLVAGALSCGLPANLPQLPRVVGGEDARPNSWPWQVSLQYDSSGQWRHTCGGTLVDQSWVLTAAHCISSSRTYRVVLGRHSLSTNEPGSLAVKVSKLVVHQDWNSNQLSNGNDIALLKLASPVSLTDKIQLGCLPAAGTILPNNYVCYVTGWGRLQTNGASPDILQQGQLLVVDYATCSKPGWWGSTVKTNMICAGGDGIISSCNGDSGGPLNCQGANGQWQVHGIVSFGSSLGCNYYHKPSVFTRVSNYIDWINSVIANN

Sequence of Pancreatic elastase (Sus scrofa) (P00772 whole entry, looked up, one chain of several): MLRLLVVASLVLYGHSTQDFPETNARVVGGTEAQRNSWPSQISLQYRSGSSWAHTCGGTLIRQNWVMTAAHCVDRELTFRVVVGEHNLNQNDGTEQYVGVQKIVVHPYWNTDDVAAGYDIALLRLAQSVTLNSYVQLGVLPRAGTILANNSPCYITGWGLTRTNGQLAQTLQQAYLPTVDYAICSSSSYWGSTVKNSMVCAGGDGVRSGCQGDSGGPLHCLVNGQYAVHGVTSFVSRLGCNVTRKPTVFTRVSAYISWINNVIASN

| SMILES | inhibition [1] | IC50 [2] [nM] | inhibition [3] | inhibition [4] |
| --- | --- | --- | --- | --- |
| COC1C(O[C@@H]2c3c(cc4c(c3O)C(=O)c3c(O)cccc3C4=O)C(=O)[C@@](C)(O)[C@H]2OC)OC(C)C(O)C1O (some centres undefined) | inactive | 2200 | inactive | – |
| COC1C(C)OC(O[C@@H]2c3c(cc4c(c3O)C(=O)c3c(O)cccc3C4=O)C(=O)[C@@](C)(O)[C@H]2OC)C(OC)C1OC (some centres undefined) | inactive | 4700 | inactive | – |
| CC[C@@]1(O)C[C@H](O[C@H]2C[C@H](N(C)C)[C@H](O[C@H]3C[C@H](O)[C@H](O[C@H]4CCC(=O)[C@H](C)O4)[C@H](C)O3)[C@H](C)O2)c2c(cc3c(c2O)C(=O)c2c(O)cccc2C3=O)[C@H]1C(=O)OC [ACLARUBICIN] | – | < 20 | inactive | inactive |
| COC1C(O[C@@H]2c3c(cc4c(c3O)C(=O)c3c(O)cccc3C4=O)C(=O)[C@](C)(O)[C@H]2OC)OC(C)C(O)C1O (some centres undefined) | inactive | 1000 | inactive | – |
| COC1C(O[C@@H]2c3c(cc4c(c3O)C(=O)c3c(O)c(N(C)C)cc(N(C)C)c3C4=O)C(=O)[C@@](C)(O)[C@H]2OC)OC(C)C(O)C1O (some centres undefined) | inactive | 5000 | inactive | – |
| COC1C(O[C@@H]2c3c(cc4c(c3O)C(=O)c3c(O)cccc3C4=O)C(/N=N/S(=O)(=O)c3ccc(C)cc3)[C@@](C)(O)[C@H]2OC)OC(C)C(O)C1O (some centres undefined) | inactive | 3900 | inactive | – |
| CO[C@H]1[C@H](O)c2c(cc3c(c2O)C(=O)c2c(O)cccc2C3=O)C(=O)[C@@]1(C)O | inactive | 600 | inactive | – |
| COC1C(O[C@@H]2c3c(cc4c(c3O)C(=O)c3c(O)cccc3C4=O)C(=O)[C@@](C)(O)[C@H]2OC)OC(C)C(OC(C)=O)C1OC(C)=O (some centres undefined) | inactive | 1300 | inactive | – |
| CCOP(=O)(OCC)O[C@]1(C)C(=O)c2cc3c(c(O)c2[C@@H](OC2OC(C)C(O)C(O)C2OC)[C@@H]1OC)C(=O)c1c(O)cccc1C3=O (some centres undefined) | inactive | 630 | inactive | – |
| COC1C(O[C@@H]2c3c(cc4c(c3O)C(=O)c3c(ccc(N(C)C)c3O)C4=O)C(=O)[C@@](C)(O)[C@H]2OC)OC(C)C(O)C1O (some centres undefined) | inactive | 630 | inactive | – |
| COc1cccc2c1C(=O)c1c(O)c3c(c(O)c1C2=O)C[C@@](O)(C(C)=O)C[C@@H]3O[C@H]1C[C@H](N)[C@H](O)[C@H](C)O1 [DAUNORUBICIN] | inactive | < 20 | inactive | – |
| COc1cccc2c1C(=O)c1c(O)c3c(c(O)c1C2=O)C[C@@](O)(C(=O)CO)C[C@@H]3O[C@H]1C[C@H](N)[C@H](O)[C@H](C)O1 [DOXORUBICIN] | inactive | < 20 | inactive | – |
| COC1C(O[C@@H]2c3c(cc4c(c3O)C(=O)c3c(O)cccc3C4=O)C(=O)[C@@](C)(O)[C@H]2OC)OC(C)C(O)C1O[Si](C)(C)C(C)(C)C (some centres undefined) | inactive | 1400 | inactive | – |

— ChEMBL document CHEMBL1126272, “Inhibition of collagenase by aranciamycin and aranciamycin derivatives” (J Med Chem, 1992)
